Measurements pooled from the literature.
Each line is one published result; the experiments were not run side by side. pEC50, pIC50, pKd, pKi: −log10 of the molar value.
Oprm1: Mu-type opioid receptor (Oprm1, Rattus norvegicus, UniProt P33535)
DRD4: D(4) dopamine receptor (DRD4, Homo sapiens, UniProt P21917)
ABHD6: Monoacylglycerol lipase ABHD6 (ABHD6, Homo sapiens, UniProt Q9BV23)

SMILES | target | effect on | action | method | setting | measurement | result
C[C@@H](NC(=O)C[C@@H](N)Cc1ccc(O)cc1)C(=O)NCC(=O)N[C@@H](Cc1ccccc1)C(=O)NNC(=O)[C@H](Cc1ccccc1)NC(=O)CNC(=O)[C@@H](C)NC(=O)C[C@@H](N)Cc1ccc(O)cc1 | Oprm1 | ligand displacement |  | radioligand |  | pIC50 | 6.87
Cc1ccc(Cc2ccc3c(c2)CN(C(=O)[C@@H](N)Cc2c(C)cc(O)cc2C)CC3)cc1 | Oprm1 | ligand displacement |  | radioligand | cell membranes | pKi | 6.94
CNc1nc2cc(OCCCCN3CCN(c4cccc(Cl)c4Cl)CC3)ccc2s1 | 5-hydroxytryptamine receptor 5A (HTR5A, Homo sapiens, UniProt P47898) | ligand displacement |  | radioligand |  | pKi | 5.89
CC(CCc1ccc(O)cc1)NCCc1ccc(O)c(O)c1 (stereo not drawn) | DRD4 | ligand displacement |  | radioligand |  | pIC50 | 5.62
COc1ccc(N(C)C(=O)Oc2nsnc2N2CCCCC2)cc1 | ABHD6 | enzyme activity | inhibitor | fluorescence | lysate | pIC50 | 6.58
O=P(O)(O)Oc1ccccc1OP(=O)(O)O | Signal transducer and activator of transcription 6, SH2 (Homo sapiens, UniProt P42226) | ligand displacement |  | FP |  | pKi | 4.74
OC(c1ccc(F)cc1)C(F)(F)CCN1CCC(O)(c2ccc(Cl)cc2)CC1 (racemic) | DRD4 | cell-free assay |  | radioligand |  | pKi | 7.29
CC(=O)N[C@@H](CO)C(=O)N[C@@H](Cc1ccccc1)C(=O)N[C@@H](CCC(=O)O)C(=O)N[C@@H](Cc1ccccc1)C(=O)N1CCC[C@H]1C(=O)N1CCC[C@H]1C(=O)N1CCC[C@H]1C(=O)N1CCC[C@H]1C(=O)N[C@H](C(=O)N[C@@H](CCC(=O)O)C(=O)N[C@@H](CC(=O)O)C(=O)N[C@@H](CCC(=O)O)C(=O)N[C@@H](CC(C)C)C(N)=O)[C@@H](C)O | Vasodilator-stimulated phosphoprotein (VASP, Homo sapiens, UniProt P50552) | binding |  | fluorescence |  | pKd | 4.72
CN(C(=O)Oc1nsnc1N1CCCCC1)C1CCCCCC1 | ABHD6 | enzyme activity | inhibitor | fluorescence | lysate | pIC50 | 7.37
O=C(Nc1cccc(-c2ccn3c(CC4CC4)nnc3c2C(F)(F)F)c1)c1ccc(S(=O)(=O)F)cc1 | Metabotropic glutamate receptor 8 (GRM8, Homo sapiens, UniProt O00222) | calcium signal | agonist |  |  | pEC50 | < 4.30
CN(C(=O)Oc1nsnc1N1CCCCC1)C1CCCCCCC1 | ABHD6 | enzyme activity | inhibitor | fluorescence | lysate | pIC50 | 7.14
CNC(=O)c1cccc(-c2ccc(O[C@H]3O[C@H](CO)[C@@H](O)[C@H](O)[C@@H]3O)cc2)c1 | Type 1 fimbrin D-mannose specific adhesin, N-terminal domain (fimH, Escherichia coli K-12, UniProt P08191) | binding |  | BLI |  | pKd | 11.00
